Screens: PubChem BioAssay, several laboratories
Only a selection was taken, and hits are over-represented in it overall.
UPR CHOP act – activators of apoptotic arm of unfolded protein response (CHOP). CHO-CHOP luciferase reporter, UPR activation, luminescence; percent of tunicamycin response over DMSO baseline. activation, % at 10 µM. actives 0.34% (n = 330,000). AID 449763;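 active = at 10 µM dose, activation of 40% or more, normalized to positive control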;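 note: 100% = tunicamycin at 10 µg/mL and 0% = DMSO alone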
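Assay system: CHO cells with stable CHOP pathway luciferase reporter; Buffer or medium: F12 plus 10% serum; Times: 16-18 h cell attachment, then 6 h compound exposure, 37 °C; Signal: luciferase luminescence; Read-out basis: percent activation relative to tunicamycin control; Control set: tunicamycin high control, DMSO low control.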
CHOP inh – blocks CHOP induction under ER stress; CHO-K1 CHOP-promoter luciferase, tunicamycin-induced, 15-18 h; inhibition, % at 10 µM; actives 3.8% (n = 220,000); AID 2732;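 active = compounds that reduced the stress-induced luciferase reporter signal by more than about 70% of percent inhibition, limit read from the data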;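 note: 0% = tunicamycin plus vehicle and 100% = wells without tunicamycin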
Bfl-1 A1 inh – inhibitors of the anti-apoptotic protein A1, read as caspase activation | MEF A1-2A-BIM cells, Caspase-Glo 3/7 luminescence, 3 h; percent of clofoctol response, vehicle zero | caspase activation, % (test concentration not listed) | actives 0.066% (n = 330,000);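 active = over half of replicate activation scores above 10%, or exactly half above 10 with the replicate mean above 10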
UPR XBP1 act – adaptive UPR (XBP1) activation | CHO-XBP1 luciferase reporter, IRE1-XBP1 UPR activation, luminescence; percent of tunicamycin response, DMSO as zero | activation, % at 20 µM | actives 0.33% (n = 330,000) | AID 463104;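 active = versus positive control, 20 µM dose yields 30% or more activation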;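 note: 100% = tunicamycin at 10 µg/mL and 0% = DMSO only wells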
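Signal: luciferase luminescence; Assay system: CHO-XBP1 luciferase reporter cells; Amount: one thousand reporter cells per well; Dosing: 20 µM single concentration, DMSO 1%; Benchmarks: high control tunicamycin 10 µg/mL final, low control DMSO vehicle only; Schedule: 6 h compound exposure at 37 °C, 5% CO2; Evaluation: percent activation relative to tunicamycin reference.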
* = called active by the depositor; / = no result given.

SMILES	UPR CHOP act	CHOP inh	Bfl-1 A1 inh	UPR XBP1 act
Cc1ccc(C(=O)COC(=O)c2cn(-c3ccccc3)nc2-c2ccccc2)cc1[N+](=O)[O-]	11	76*	-1	1
CCc1ccc(C(=O)NNC(=O)CN2C(=O)NC(CC)(c3ccccc3)C2=O)cc1 (stereo not drawn)	-1	/	1	2
O=C(Nc1ccc(F)cc1)Nc1ccccc1F	6	-3	-7	4
Fc1ccccc1N1CCN(Cc2nc(-c3ccccc3)no2)CC1	1	86*	0	-2
CC(=O)Nc1ccc(NC(=O)C2CCN(C(=O)c3cccs3)CC2)cc1	0	-1	0	0
CN(C)C(=O)CCc1ccc2c3c([nH]c2c1)[C@]1(C)[C@@H](C(=O)N2CCCCC2)C[C@H](CC(=O)NCc2ccco2)C(=O)N1CC3	2	/	/	0
Cc1cc(O)c(-c2cc(C(=O)Nc3ccc(S(=O)(=O)N4CCOCC4)cc3)[nH]n2)cc1C	4	87*	2	3
C=CCN(C(=O)CSC1=NC(=O)CN1C(C)=O)c1nc(C)c(-c2ccccc2)s1	3	95*	1	7
C=C(C)CSc1nc(C)c(Cc2ccccc2)c(=O)[nH]1	0	76*	1	-2
N#Cc1nc(COc2ccc(Cl)cc2)oc1NCc1ccc2c(c1)OCO2	3	73*	0	-2
CC(C)(C)c1ccc(C(=O)NNC(=S)NC(=O)c2cccnc2)cc1	6	/	0	9
Cc1cc(C2=NNC(=NC3CC3)SC2)c(C)n1Cc1ccco1	/	95*	-4	/
Nc1nc(Br)c2c(F)cccc2c1-c1ccc(F)cc1	2	74*	0	8
CCN(CC(=O)Nc1cc(Cl)ccc1C)C(=O)c1ccc2c(=O)n3c(nc2c1)CCC3	0	/	0	-4
Fc1cccc2sc(Nc3nc4c(F)cccc4s3)nc12	5	88*	-2	1
O=C(CSc1nc(-c2ccc(F)cc2)nc2c1Cc1ccccc1O2)Nc1ccc(C(=O)O)cc1	/	15	/	/
Cc1ccc(NC(=O)CCC(=O)c2ccc(F)cc2)cc1Cl	-1	79*	0	1
O=C(COC(=O)COc1ccc(Cl)cc1)NC1CCCCCC1	2	/	/	1
C=CCN1C(=O)/C(=C/c2ccc(N(C)C)cc2)S/C1=N\c1nnc(CC)s1	/	104*	/	/
CCOc1ccc(-c2nc3scc(-c4cccs4)c3c(=O)[nH]2)cc1	-1	73*	-1	8
Cc1ccc(-n2cc(C(=O)c3ccc(N4CCN(C)CC4)cc3)nn2)cc1Cl	9	70*	1	7
Cc1cccc(S(=O)(=O)Nc2ccc(-c3nc4ccc(C)cc4s3)cc2)c1	5	-6	0	4
Cc1ccc(NC(=O)c2cc(N3C(=O)C=CC3=O)ccc2N2CCOCC2)cc1	/	109*	/	/
O=[N+]([O-])c1cc(CN2CCOCC2)c2cccnc2c1O	/	19	/	/
O=C1c2ccccc2-c2nnc(-c3ccc(F)cc3)cc21	-3	18	-9	-7
SMILES	UPR CHOP act	CHOP inh	Bfl-1 A1 inh	UPR XBP1 act
O=[N+]([O-])c1cccnc1NCCNc1ncc(C(F)(F)F)cc1Cl	6	75*	-3	3
CC(C)NC(=O)NC(=O)COC(=O)c1ccc(OC(F)(F)F)cc1	-2	84*	0	-3
Cc1ccccc1-c1nnc(SCC(=O)N(C)C2CCS(=O)(=O)C2)n1C (stereo not drawn)	2	/	-1	-2
COc1cccc(NC(=O)CSc2nc3c(c(=O)n2C)SC(C)C3)c1 (stereo not drawn)	-1	79*	1	-1
CN1CC(=O)Nc2ccc([N+](=O)[O-])cc2C1=O	2	/	3	-5
Cc1nc(NC(=O)COC(=O)C2CC3CCCC(C2)C3=O)c(Cl)cc1Cl (stereo not drawn)	0	/	0	-2
O=C(NC1CCCCC1)C(c1cccnc1)N(C(=O)c1csnn1)c1ccc(F)cc1 (stereo not drawn)	0	/	0	-1
c1ccc(CC2CCN(c3ncnc4sccc34)CC2)cc1	/	74*	/	/
COc1ccc(CNC(=O)c2cc(-c3ccc(OC)c(OC)c3)on2)cc1	-2	50	1	1
O=C(COc1ccccc1-c1ccccc1)N/N=C/c1ccccn1	-1	77*	-1	3
CCOc1ccccc1-c1nc(C(N)=O)c2[nH]c(=O)n(-c3ccc(F)cc3)c2n1	11	-10	1	4
COc1ccc2nc(NC(=O)c3ccc4ncsc4c3)sc2c1	6	91*	-1	8
COC(=O)c1ccc2c(=O)n(Cc3ccco3)c(SCC(=O)Nc3cc(C)on3)nc2c1	1	91*	0	4
O=C(Nc1ccccc1)Nc1nnc(SCc2ccc(Cl)cc2)s1	0	90*	0	-2
CCOc1ccccc1NC(=O)CN(c1ccc(OC)cc1)S(=O)(=O)c1c(C)noc1C	-1	/	0	9
CN(C)/C=C/c1oc2ccc(O)cc2c1[N+](=O)[O-]	5	-23	0	2
COC(=O)c1c(-c2ccc(F)cc2)csc1NC(=O)c1ccco1	7	-30	0	4
Cc1c(Cl)cccc1NC(=O)NC1CCCCC1	2	78*	1	-1
CCc1ccc(-c2nc(C(N)=O)c3[nH]c(=O)n(-c4ccccc4OC)c3n2)cc1	-3	72*	0	14
COc1ccccc1NC(=O)COC(=O)c1cc([N+](=O)[O-])ccc1N1CCCC1	0	/	0	5
COc1ccc(OC)c(/C(O)=C/C(=O)C(=O)Nc2cc(C)ccc2OC)c1	0	2	1	-3
CC(=O)CCn1cc([N+](=O)[O-])nc1C	-1	4	1	-1
O=C1c2cccc3c(N4CCCCC4)ccc(c23)C(=O)N1c1ccc(O)cc1	1	106*	1	6
Cc1ccc(/C(N)=N/OC(=O)c2cc(-c3ccccc3)nc3ccccc23)cc1	4	43	0	1
O=C(c1cnn2c(C(F)F)cc(-c3ccccc3)nc12)N1CCCCC1c1cccnc1 (stereo not drawn)	2	14	-1	0
SMILES	UPR CHOP act	CHOP inh	Bfl-1 A1 inh	UPR XBP1 act
CC(C)Cn1c(SC(C)C(=O)Nc2ccc3c(c2)OCCO3)nc2ccccc2c1=O (stereo not drawn)	/	76*	/	/
COc1ccc(-c2cc(CCCC(=O)N3CCN(c4ccc(OC)cc4)CC3)no2)cc1	-2	95*	-1	-3
Cc1nn2c(-n3ccnc3C)c3c(nc2c1-c1ccccc1)CCC3	0	23	0	-2
CCNc1nc(Oc2ccc(OC)cc2)cc(C(F)(F)F)n1	-2	65	2	-4
Cc1ccc(S(=O)(=O)Nc2ccc(NC(=O)c3c(F)c(F)c(F)c(F)c3F)cc2)cc1	-1	47	0	7
CCC(C)C(NC(=O)C1CCC(C)CC1)C(=O)Nc1ccc(OC)cc1OC (stereo not drawn)	2	10	0	-1
